One experiment deals with NCI-H460. Nature of the experiment: Cytotoxicity against human NCI-H460 cells by SRB assay. The experiment is classed as functional. In short, it runs like this:
(§1)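 Cell lines obtained from ATCC and kept in recommended media containing gentamicin and amphotericin B. Growth inhibition was measured by the NCI standard sulforhodamine B assay. GI50 is the drug concentration calculated to halve net protein increase relative to untreated cells. Values are averages of at least three separate experiments, each run in triplicate.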
(In general: In SRB staining, fixed cells bind dye roughly in proportion to their protein.)

For a further experiment, the system named is DU-145. In words: Cytotoxicity against human DU145 cells by SRB assay. Type of experiment: functional. In short, it runs like this: as §1
Another experiment relates to SK-OV-3. In words: Cytotoxicity against human SKOV3 cells by SRB assay. Type of experiment: functional. In short, it runs like this:
as §1

In experiment [1] the target is T1, Tubulin (Homo sapiens) (UniProt P68371+Q9H4B7+P0DPH7+P68366+Q13509+Q71U36+P04350+Q3ZCM7+P07437+P68363+Q9BQE3+Q6PEY2+Q13885+Q9BVA1+Q9BUF5). In words: Displacement of [3H]colchicine from tubulin (unknown origin) at 50 uM. Type of experiment: protein-complex assay. Summed up:
(§2)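 Colchicine binding assay with 1 μM tubulin and 5.0 μM [3H]colchicine. Inhibitor tested at 50, 5 and/or 1 μM.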
(Loss of bound radioactivity is the signal in a displacement assay; it reports binding, not function.)

Experiment [2] can be described thus: Inhibition of bovine brain tubulin polymerization after 20 mins. Also noted: species or system Bos taurus. Summed up: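 Purified bovine brain tubulin, 10 μM (1.0 mg/mL), preincubated with a concentration series in glutamate buffer at 30 °C, then cooled to 0 °C. GTP added, then warmed to 30 °C to start assembly. Turbidity read at 350 nm, with disassembly checked by cooling.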

The next experiment relates to Mus musculus. Nature of the experiment: Vascular disrupting activity in human PC3 cells xenografted SCID mouse assessed as decrease of blood flow in tumor at 350 mg/kg, ip after 80 mins by bioluminescence imaging analysis. The experiment is classed as functional, organism-based. Also noted: dose 350 mg/kg. To be noted: PC-3. A general note: In xenograft studies the graft and the host belong to different species.

Experiment [3] deals with T1, Tubulin (Homo sapiens). Nature of the experiment: Displacement of [3H]colchicine from tubulin (unknown origin) at 5 uM. The experiment is classed as protein-complex assay. In short, it runs like this: as §2

The source of these data is ChEMBL document CHEMBL2417396 (J Nat Prod, 2013).

Activity calls are given as the source filed them. The rule behind the calls is not given here.

The GI50 is the concentration at which growth is held to half of that of the control. A lower GI50 goes with more potent growth inhibition. One may read the inhibition as how much of the control response was suppressed. As a reminder, the IC50 is the midpoint of a concentration-inhibition curve. A lower IC50 goes with greater potency in that assay.

`COc1ccc(/C=C\c2cc(OC)c(OC)c(OC)c2)cc1OP(=O)(O)O` [FOSBRETABULIN DISODIUM]: the results for the GI50 in the experiment with NCI-H460 and in the experiment with DU-145 were 66 nM and 16 nM, respectively.

For `COc1ccc(/C=C\c2cc(OC)c(OC)c(OC)c2)cc1O` [COMBRETASTATIN A4], the values for the GI50 in the experiment with NCI-H460, in the experiment on SK-OV-3 and with DU-145 were 2.8 nM, 0.42 nM and 0.54 nM, respectively.

`COc1ccc2c(C(=O)c3cc(OC)c(OC)c(OC)c3)c(-c3ccc(OC)c(O)c3)n(C)c2c1` registered an inhibition at Tubulin (Homo sapiens) [1] of 34%. Further, the GI50 with NCI-H460 was 4140 nM; in the experiment on SK-OV-3, 2050 nM; with DU-145, 2680 nM. For the same compound, in experiment [2], the IC50 is > 20000 nM.

As for `COc1ccc2c(C(=O)c3cc(OC)c(OC)c(OC)c3)c(-c3ccc(OC)c(OP(=O)(O)O)c3)n(C)c2c1`, on Tubulin (Homo sapiens) [1], the inhibition amounted to 29%. Moreover, the results for the GI50 in the experiment with NCI-H460, with SK-OV-3 and with DU-145 were 3560 nM, 8640 nM and 4670 nM, respectively. The IC50 in experiment [2] is > 20000 nM.

With `COc1ccc2c(C(=O)c3cc(OC)c(OC)c(OC)c3)c(-c3ccc(OC)c(OP(=O)(O)O)c3)[nH]c2c1`, the outcome in the experiment on Mus musculus was Active. Besides, the inhibition on Tubulin (Homo sapiens) [3] came to 26%. Moreover, the GI50 is 31.1 nM in the experiment on NCI-H460, 22.3 nM in the experiment with SK-OV-3 and 29.7 nM with DU-145. Besides, in experiment [2], the IC50 was found to be 4200 nM.
